Compound activity: PubChem, Broad Institute
Statin myotox sup = suppressors of simvastatin-induced myotoxicity in C2C12 myotubes. ATP luminescence, 48 h; scaled: DMSO 0, geranylgeraniol control 100. rescue of ATP level, % at 7.49 µM. 0.78% of 330,000 active;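 active means mean ATP rescue above about 67%, or every replicate alone reaching that limit, limit read from the data, passing the limit was not always enough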;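 further: myotubes were challenged with 10 µM simvastatin during compound exposure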
SR-BI HDL uptake = mouse SR-BI HDL lipid transfer inhibition; AID 488896; ldlA[mSR-BI] CHO cells, DiI-HDL uptake fluorescence, 3 h; inhibition, % at 12.5 µM; 0.96% of 320,000 active; Q61009;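 active means mean replicate inhibition of at least 70% and a set share of replicates each scoring 70 or more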;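 further: 0% = median of neutral control wells and 100% = median of positive control wells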
Target sequence (Q61009 whole entry, looked up): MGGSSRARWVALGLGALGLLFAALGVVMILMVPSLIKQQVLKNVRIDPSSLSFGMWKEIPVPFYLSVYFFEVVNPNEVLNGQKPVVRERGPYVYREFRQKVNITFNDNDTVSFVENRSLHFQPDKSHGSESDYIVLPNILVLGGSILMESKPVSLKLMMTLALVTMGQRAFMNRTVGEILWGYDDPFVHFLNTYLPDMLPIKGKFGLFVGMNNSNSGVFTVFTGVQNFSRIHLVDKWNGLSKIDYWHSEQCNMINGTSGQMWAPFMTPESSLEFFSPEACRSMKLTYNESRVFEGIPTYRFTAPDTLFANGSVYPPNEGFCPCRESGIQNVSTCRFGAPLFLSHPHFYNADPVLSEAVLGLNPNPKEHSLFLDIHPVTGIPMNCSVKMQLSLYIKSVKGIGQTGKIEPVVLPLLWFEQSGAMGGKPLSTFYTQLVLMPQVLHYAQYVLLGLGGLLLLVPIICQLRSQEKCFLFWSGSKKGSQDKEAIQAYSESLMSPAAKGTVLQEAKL
Vif inh = HIV Vif inhibition; 0.35% of 340,000 active; AID 602346; HEK293T cells, Vif self-association by quenched fluorescence, imaging, 24 h; inhibition, % at 7.49 µM; in the data active means inhibition above about 50%, passing the limit was not always enough
SR-BI DiI-HDL act = SR-BI HDL lipid transfer activation. 0.096% of 320,000 active. CHO ldlA[mSR-BI] cells, DiI-HDL uptake fluorescence, 3 h; 100 = double the neutral-control signal. activation, % at 12.5 µM;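 active means mean replicate activation of at least 60% and every replicate at or above 60%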;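 further: 0% = median plate neutral-control signal and 100% = twice that signal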
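System: CHO ldlA[mSR-BI] cells / Medium: HEPES-buffered (25 mM, pH 7.4) F12 plus 0.5% BSA / Probe or stimulus: labelled HDL, 10 µg/mL / Doses: single compound concentration, delivered by pin transfer / Schedule: 3 h, 37 °C / Measured by: DiI fluorescence, bottom read / Measure: cell-associated DiI fluorescence as measure of HDL uptake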
Numbers without * were called inactive; . = no result given. In the library only some 1.7% were active in any assay of this set; here they are far more common.

SMILES	Statin myotox sup	SR-BI HDL uptake	Vif inh	SR-BI DiI-HDL act
O=C(/C(=C/c1ccc(Cl)cc1)c1nc2ccccc2[nH]1)c1cccs1	181*	15	-9	-15
C[C@@H]1CN([C@H](C)CO)C(=O)Cc2cc(NC(=O)CCN3CCOCC3)ccc2O[C@H]1CN(C)Cc1ccc(Oc2ccccc2)cc1	11	.	.	.
O=C(CCCCCn1c(=O)[nH]c2ccsc2c1=O)NCc1ccc(F)cc1	120*	3	-6	.
C=CC(C)(O)CCCC(C)CCCC(C)CCCC(C)C (configuration not stated)	2	-12	160*	12
C=CCNC(=O)C(C#N)c1nc2ccccc2nc1N1CCCCCC1 (configuration not stated)	86*	.	-7	.
COc1ccc(/C=C2\Sc3ccc(C(=O)NCCCN4CCCC4)cc3N(C)C2=O)cc1OC	-4	78*	12	-78
COC(=O)C[C@H]1C[C@H]2c3cc(NC(=O)c4ccc5c(c4)OCO5)ccc3O[C@H]2[C@@H](CO)O1	0	.	.	.
O=C(NCC[C@H]1CC[C@H](NC(=O)C2CC2)[C@@H](CO)O1)Nc1ccc(C(F)(F)F)cc1	-18	.	.	.
Cc1cc2cc(CN(Cc3ccc4c(c3)OCO4)C(=O)c3cnccn3)c3nnnn3c2cc1C	.	-10	1	10
CCC(C)c1cc(S(=O)(=O)N2CCOCC2)ccc1OC (configuration not stated)	82*	-30	-6	30
Cc1ccc(NC(=O)CSCC(=O)Nc2ccc(N3CCOCC3)c(Cl)c2)cc1	121*	24	-12	-24
COc1cc(OC)cc(-c2c(-c3ccc(F)cc3)c3cc(-c4ccc5[nH]ccc5c4)ccc3n2C)c1	6	88*	0	-88
CNc1oc(-c2cccs2)nc1S(=O)(=O)c1ccccc1	.	-8	-2	8
O=C(Nc1ccccc1)[C@H]1[C@H](CO)[C@H]2Cn3c(cccc3=O)[C@H]2N1C(=O)C1CCC1	19	.	.	.
Cc1cc(N2CCN(c3ccccc3)CC2)n2nnnc2n1	149*	-5	-1	5
COc1ccc(OC)c(NC(=O)c2cc(S(=O)(=O)NCc3ccco3)ccc2F)c1	-10	83*	-4	-83
CCCNC(=O)Nc1ccc2c(c1)C(=O)N(C)C[C@H](OC)[C@H](C)CN(Cc1ccccn1)[C@@H](C)CO2	-2	.	.	.
COc1cc2c(cc1OC)CN(C(=O)c1ccc(-c3ccccc3)cc1)CC2	-18	-4	0	4
COc1ccc(C#Cc2cnc3c(c2)C(=O)N([C@@H](C)CO)C[C@@H](C)[C@H](CN(C)C(=O)Nc2cccc(OC)c2)O3)cc1	112*	.	.	.
CCC(=O)N1[C@@H]2c3cccc(=O)n3C[C@H]1[C@H](CO)[C@H]2C(=O)NCc1ccccc1	5	.	.	.
COc1ccc(-c2cnc3c(NC(C)=O)cc(-c4cc(F)ccc4OC)cn23)cc1OC	-53	.	.	.
Cc1c(NC(=O)c2cc3ccccc3oc2=O)c(=O)n(-c2ccccc2)n1C	0	-33	90*	33
C#CCOCCOCCOCCNc1nc(N2CCOCC2)nc(N2CCN(C(=O)[C@H](Cc3cc4ccccc4[nH]3)n3cc([C@@H](N)C(C)CC)nn3)CC2)n1 (some centres not stated)	2	-1	-4	1
CCC(=O)N(C)C[C@H]1Oc2cc(C#CCN(C)C)ccc2S(=O)(=O)N([C@H](C)CO)C[C@@H]1C	6	.	.	.
COc1cc(S(=O)(=O)N2CCOCC2)ccc1NC(=O)COC(=O)/C=C/c1cc(OC)c(OC)c(OC)c1	.	32	-1	-32
SMILES	Statin myotox sup	SR-BI HDL uptake	Vif inh	SR-BI DiI-HDL act
COc1ccc(-c2[nH]c(-c3ccc(C)cc3)nc2SCC(=O)Nc2nccs2)cc1	.	69	0	-69
CCOc1ccc(C(=O)NCC(=O)OCc2cc(C(C)=O)ccc2OC)cc1	.	71*	2	-71
COc1ccc(C=NN=C2c3ccccc3-c3ccccc32)cc1OC	.	79*	-3	-79
O=C(NCC[C@@H]1CC[C@@H](NC(=O)Nc2cc(F)ccc2F)[C@@H](CO)O1)Nc1ccc(Cl)cc1	-6	.	.	.
O=C(c1ccncc1)N1C[C@H]2[C@@H](c3ccccc31)[C@@H](CO)N2Cc1ccc(F)cc1	-10	.	.	.
COc1ccc(-c2nc(NC(C)=O)sc2-c2ccccc2)cc1	.	68	-7	-68
COc1ccc(Cl)cc1Nc1nc(-c2sc(NC(=O)CC(C)C)nc2C)cs1	-12	49	4	-49
O=C(c1ccc(Br)cc1)N1CCCC1	94*	-12	-2	.
Cc1ccc(S(=O)(=O)Nc2ccc3c(c2)CC(=O)N([C@@H](C)CO)C[C@@H](C)[C@H](CN(C)S(=O)(=O)c2ccc(C)cc2)O3)cc1	95*	.	.	.
